Measured values from ChEMBL document CHEMBL4387722.

What was measured:
[1] = biological target: T1, Tyrosine-protein phosphatase non-receptor type 5 (Homo sapiens, UniProt P54829); experiment: Inhibition of human PTPN5 expressed in Escherichia coli Rosetta 2 (DE3) using pNPP as substrate after 45 mins by spectrophotometric method
T1 sequence (P54829 whole entry): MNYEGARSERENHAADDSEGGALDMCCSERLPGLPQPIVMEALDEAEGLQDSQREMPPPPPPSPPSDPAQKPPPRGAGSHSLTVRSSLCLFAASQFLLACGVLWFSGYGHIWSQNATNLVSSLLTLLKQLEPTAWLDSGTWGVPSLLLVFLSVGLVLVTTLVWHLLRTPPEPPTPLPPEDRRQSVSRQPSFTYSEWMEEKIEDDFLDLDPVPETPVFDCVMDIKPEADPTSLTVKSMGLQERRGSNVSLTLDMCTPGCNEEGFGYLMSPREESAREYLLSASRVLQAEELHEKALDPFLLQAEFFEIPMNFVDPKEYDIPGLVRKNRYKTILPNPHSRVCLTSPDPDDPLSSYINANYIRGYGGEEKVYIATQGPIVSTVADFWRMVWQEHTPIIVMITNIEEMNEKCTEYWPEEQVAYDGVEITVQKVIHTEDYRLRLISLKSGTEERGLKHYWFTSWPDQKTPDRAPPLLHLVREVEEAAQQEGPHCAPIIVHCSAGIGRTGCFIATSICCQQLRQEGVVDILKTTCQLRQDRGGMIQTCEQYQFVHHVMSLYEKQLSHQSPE

[2] = biological target: T2, Tyrosine-protein phosphatase non-receptor type 2 (Homo sapiens, UniProt P17706); experiment: Inhibition of human PTPN2 expressed in Escherichia coli Rosetta 2 (DE3) using pNPP as substrate after 45 mins by spectrophotometric method
T2 sequence (P17706 whole entry): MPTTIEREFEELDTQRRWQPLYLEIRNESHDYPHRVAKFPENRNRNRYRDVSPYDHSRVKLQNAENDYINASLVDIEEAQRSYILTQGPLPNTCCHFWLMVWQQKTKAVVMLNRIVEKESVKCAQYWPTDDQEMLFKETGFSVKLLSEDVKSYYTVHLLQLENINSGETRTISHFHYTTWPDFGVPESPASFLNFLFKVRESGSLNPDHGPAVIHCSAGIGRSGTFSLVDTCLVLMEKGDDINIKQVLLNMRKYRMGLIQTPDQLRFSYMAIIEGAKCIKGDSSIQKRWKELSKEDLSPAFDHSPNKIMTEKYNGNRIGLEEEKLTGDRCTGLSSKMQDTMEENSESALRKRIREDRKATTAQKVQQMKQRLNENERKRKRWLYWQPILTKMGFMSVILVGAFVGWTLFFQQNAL

[3] = tested on: Mycobacterium tuberculosis; experiment: Antitubercular activity against Mycobacterium tuberculosis H37Rv after 5 days at 200 uM relative to control; type: functional; settings: 120 h
Method in brief: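 M. tuberculosis grown in liquid culture with compound at a fixed 200 μM for 5 days. Growth inhibition expressed as percent of control.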

[4] = biological target: T3, Phosphotyrosine protein phosphatase (Mycobacterium tuberculosis, UniProt A0A045ISB3); experiment: Inhibition of Mycobacterium tuberculosis His-tagged PtpB expressed in Escherichia coli Rosetta 2 (DE3) using pNPP as substrate after 30 mins by spectrophotometric method
T3 sequence (A0A045ISB3 whole entry): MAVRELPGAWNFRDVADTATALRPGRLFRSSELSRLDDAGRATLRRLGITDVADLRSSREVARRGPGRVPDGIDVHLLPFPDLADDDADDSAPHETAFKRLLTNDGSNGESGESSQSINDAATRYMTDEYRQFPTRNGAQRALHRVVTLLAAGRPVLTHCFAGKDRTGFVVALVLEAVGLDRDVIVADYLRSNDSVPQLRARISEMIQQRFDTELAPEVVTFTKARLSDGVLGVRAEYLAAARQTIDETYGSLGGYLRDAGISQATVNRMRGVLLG

[5] = biological target: T4, Tyrosine-protein phosphatase non-receptor type 1 (Homo sapiens, UniProt P18031); experiment: Inhibition of human PTPN1 expressed in Escherichia coli Rosetta 2 (DE3) using pNPP as substrate after 45 mins by spectrophotometric method
T4 sequence (P18031 whole entry): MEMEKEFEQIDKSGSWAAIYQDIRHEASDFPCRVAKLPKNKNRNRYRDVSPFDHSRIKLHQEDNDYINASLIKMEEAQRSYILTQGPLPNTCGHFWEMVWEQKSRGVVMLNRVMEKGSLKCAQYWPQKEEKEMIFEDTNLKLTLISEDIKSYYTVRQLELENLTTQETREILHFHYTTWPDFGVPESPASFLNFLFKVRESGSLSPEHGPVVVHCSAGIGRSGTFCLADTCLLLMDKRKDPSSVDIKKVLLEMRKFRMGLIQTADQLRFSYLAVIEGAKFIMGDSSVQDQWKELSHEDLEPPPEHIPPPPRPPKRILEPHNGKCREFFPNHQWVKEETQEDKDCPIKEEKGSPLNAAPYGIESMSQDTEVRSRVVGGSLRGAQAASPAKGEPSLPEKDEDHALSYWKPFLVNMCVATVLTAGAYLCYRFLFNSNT

| SMILES | IC50 [1] [µM] | IC50 [2] [µM] | inhibition at 200 µM [3] [%] | IC50 [4] [µM] | IC50 [5] [µM] |
| --- | --- | --- | --- | --- | --- |
| O=S(=O)(Nc1ccc(-c2nc3cc(NS(=O)(=O)C(F)(F)F)ccc3o2)cc1)C(F)(F)F | > 100 | > 100 | 28 | 42 | > 100 |
| O=S(=O)(Nc1ccc(-c2nc3cc(NS(=O)(=O)c4ccc(Cl)s4)ccc3o2)cc1)c1ccc(Cl)c(Cl)c1 | 9.8 | 12 | 0 | 2.3 | 6.9 |
| O=S(=O)(Nc1ccc2oc(-c3ccc(NS(=O)(=O)c4ccc(Cl)s4)cc3)nc2c1)c1cccc(C(F)(F)F)c1 | 16 | 20 | 0 | 7.1 | 13 |
| O=[N+]([O-])c1ccc(S(=O)(=O)Nc2ccc(-c3nc4cc(NS(=O)(=O)c5ccc([N+](=O)[O-])cc5)ccc4o3)cc2)cc1 | 18 | 28 | 0 | 6.2 | 27 |
| COc1ccc(S(=O)(=O)Nc2ccc(-c3nc4cc(NS(=O)(=O)c5ccc(Cl)s5)ccc4o3)cc2)cc1 | 16 | 16 | 25 | 11 | 11 |
| Cc1ccccc1S(=O)(=O)Nc1ccc(-c2nc3cc(NS(=O)(=O)c4ccccc4C)ccc3o2)cc1 | 14 | 18 | 0 | 4.9 | 12 |
| O=S(=O)(Nc1ccc(-c2nc3cc(NS(=O)(=O)c4ccc5ncsc5c4)ccc3o2)cc1)c1ccc2ncsc2c1 | 20 | 12 | 0 | 20 | 7 |
| O=S(=O)(Nc1ccc(-c2nc3cc(NS(=O)(=O)c4cccc5ccccc45)ccc3o2)cc1)c1cccc2ccccc12 | 4.9 | 25 | 0 | 2.1 | 3.2 |
| COc1ccc(Cl)cc1S(=O)(=O)Nc1ccc(-c2nc3cc(NS(=O)(=O)c4ccc(Cl)s4)ccc3o2)cc1 | 11 | 16 | 33 | 3.4 | 6.4 |
| CCc1ccc(S(=O)(=O)Nc2ccc(-c3nc4cc(NS(=O)(=O)c5ccc(Cl)s5)ccc4o3)cc2)cc1 | 12 | 12 | 11 | 6.5 | 14 |
| O=S(=O)(Nc1ccc(-c2nc3cc(NS(=O)(=O)c4ccc(Cl)s4)ccc3o2)cc1)c1ccc2ncsc2c1 | 13 | 11 | 33 | 7.1 | 7.9 |
| O=S(=O)(Nc1ccc(-c2nc3cc(NS(=O)(=O)c4ccc(Cl)s4)ccc3o2)cc1)c1ccc(Cl)s1 | 15 | 25 | 41 | 2.3 | 11 |
| CCCS(=O)(=O)Nc1ccc(-c2nc3cc(NS(=O)(=O)CCC)ccc3o2)cc1 | 83 | > 100 | 13 | > 100 | > 100 |
| COc1ccc(S(=O)(=O)Nc2ccc3oc(-c4ccc(NS(=O)(=O)c5ccc(Cl)s5)cc4)nc3c2)cc1 | 16 | 24 | 41 | 9.6 | 12 |
| O=S(=O)(Nc1ccc(-c2nc3cc(NS(=O)(=O)c4ccc(Cl)s4)ccc3o2)cc1)c1cccs1 | 9.3 | 9.5 | 0 | 3.4 | 4.9 |
| O=S(=O)(Nc1ccc(-c2nc3cc(NS(=O)(=O)c4cccc5ccccc45)ccc3o2)cc1)c1ccc(Cl)s1 | 5.1 | 7.3 | 12 | 2.2 | 6.5 |
| Cc1cccc(S(=O)(=O)Nc2ccc(-c3nc4cc(NS(=O)(=O)c5cccc(C)c5)ccc4o3)cc2)c1 | 16 | 17 | 0 | 5.8 | 13 |
| O=S(=O)(Nc1ccc(-c2nc3cc(NS(=O)(=O)c4ccc5ccccc5c4)ccc3o2)cc1)c1ccc2ccccc2c1 | 6.2 | 24 | 0 | 4.4 | 4.3 |
| O=c1ccc2cc(S(=O)(=O)Nc3ccc4oc(-c5ccc(NS(=O)(=O)c6ccc(Cl)s6)cc5)nc4c3)ccc2o1 | 11 | 9.3 | 18 | 4.1 | 13 |
| O=S(=O)(Nc1ccc2oc(-c3ccc(NS(=O)(=O)c4ccc(Cl)s4)cc3)nc2c1)c1ccc2ncsc2c1 | 11 | 9.3 | 50 | 3.6 | 12 |
| COC(=O)c1cccc(S(=O)(=O)Nc2ccc(-c3nc4cc(NS(=O)(=O)c5cccc(C(=O)OC)c5)ccc4o3)cc2)c1 | 16 | 13 | 0 | 5.8 | 17 |
| COc1cccc(S(=O)(=O)Nc2ccc(-c3nc4cc(NS(=O)(=O)c5cccc(OC)c5)ccc4o3)cc2)c1 | 22 | 16 | 0 | 9.4 | 18 |
| COC(=O)c1ccccc1S(=O)(=O)Nc1ccc(-c2nc3cc(NS(=O)(=O)c4ccccc4C(=O)OC)ccc3o2)cc1 | 21 | 14 | 0 | 11 | 10 |
| O=S(=O)(Nc1ccc(-c2nc3cc(NS(=O)(=O)c4ccc(Cl)cc4)ccc3o2)cc1)c1ccc(Cl)cc1 | 12 | 19 | 0 | 4.3 | 8.1 |
| O=S(=O)(Nc1ccc(-c2nc3cc(NS(=O)(=O)c4ccc(Cl)s4)ccc3o2)cc1)c1ccc(Br)cc1 | 8.8 | 11 | 0 | 5.3 | 8.8 |
| Cc1ccc(S(=O)(=O)Nc2ccc(-c3nc4ccc(NS(=O)(=O)c5ccc(C)cc5)cc4[nH]3)cc2)cc1 | 13 | 22 | 14 | 23 | 15 |
| Cc1ccc(S(=O)(=O)Nc2ccc(-c3nc4cc(NS(=O)(=O)c5ccc(C)cc5)ccc4o3)cc2)cc1 | 14 | 18 | 0 | 6.9 | 14 |
| O=S(=O)(Nc1ccc(-c2nc3cc(NS(=O)(=O)c4ccc(Cl)s4)ccc3o2)cc1)c1cccc(C(F)(F)F)c1 | 16 | 16 | 36 | 3 | 12 |
| O=S(=O)(Nc1ccc(-c2nc3cc(NS(=O)(=O)c4ccc5nsnc5c4)ccc3o2)cc1)c1ccc2nsnc2c1 | 11 | 11 | 0 | 6.4 | 8 |
